A word on the IC50: it is the point on the concentration scale where inhibition reaches its midpoint. For orientation: Kd means the concentration at which binding is half-saturated. As a reminder, the DC50 is the concentration giving 50% degradation.

Experiment [1] concerns the target T1, Protein cereblon/Dual specificity tyrosine-phosphorylation-regulated kinase 2 (Homo sapiens, UniProt Q92630+Q96SW2). As to the kind of experiment: PROTAC activity at CRBN/DYRK2 in human HeLa cells assessed as induction of DYRK2 degradation at 10 to 20 uM incubated for 24 hrs by Western blot analysis. It counts as cell-based. Conditions: dose 10-20 µM. The method in brief:
(§1)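 HeLa cells treated 24 h (one series at 10 and 20 μM, another at 5 and 10 μM); DYRK2 immunoblotted with GAPDH loading reference; band quantitation as mean ± SEM of three independent replicates, one-way ANOVA.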

Experiment [2] deals with T1, Protein cereblon/Dual specificity tyrosine-phosphorylation-regulated kinase 2. Kind of experiment: PROTAC activity at CRBN/DYRK2 in human HeLa cells assessed as induction of DYRK2 degradation at 5 to 10 uM incubated for 24 hrs by Western blot analysis. It counts as cell-based. Conditions: dose 5-10 µM. The method in brief:
as §1
(Immunoblotting shows a protein as a band on a membrane.)

The target is the same in experiment [3]. Kind of experiment: PROTAC activity at CRBN/DYRK2 in human HeLa cells assessed as reduction in DYRK2 protein level at 5 to 10 uM incubated for 12 hrs by Western blot analysis. It counts as cell-based. Conditions: dose 5-10 µM.
In experiment [4] the target is T2, Dual specificity tyrosine-phosphorylation-regulated kinase 2 (Homo sapiens, UniProt Q92630).
T2 sequence (Q92630 whole entry): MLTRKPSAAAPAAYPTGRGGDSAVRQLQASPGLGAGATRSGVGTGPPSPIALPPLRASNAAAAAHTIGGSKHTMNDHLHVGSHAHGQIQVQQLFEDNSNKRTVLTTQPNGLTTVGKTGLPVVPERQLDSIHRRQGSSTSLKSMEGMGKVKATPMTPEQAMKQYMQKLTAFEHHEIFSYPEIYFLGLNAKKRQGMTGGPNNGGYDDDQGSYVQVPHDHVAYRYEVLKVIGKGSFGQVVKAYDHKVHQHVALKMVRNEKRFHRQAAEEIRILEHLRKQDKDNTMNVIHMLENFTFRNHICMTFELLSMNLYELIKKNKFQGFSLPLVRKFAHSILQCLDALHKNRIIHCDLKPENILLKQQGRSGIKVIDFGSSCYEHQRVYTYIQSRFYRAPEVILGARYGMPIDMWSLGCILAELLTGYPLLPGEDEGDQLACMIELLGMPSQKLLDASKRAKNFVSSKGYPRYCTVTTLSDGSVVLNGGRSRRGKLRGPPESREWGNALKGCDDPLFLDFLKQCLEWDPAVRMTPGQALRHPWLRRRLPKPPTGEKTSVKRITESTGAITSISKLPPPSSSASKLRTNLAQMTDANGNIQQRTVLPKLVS
Kind of experiment: Inhibition of human recombinant DYRK2 using KKISGRLSPIMTEQ as substrate incubated for 60 mins in the presence of ATP by ADP-Glo kinase assay. Background: ADP-Glo turns the ADP formed in a reaction into a luminescent signal.

Experiment [5] addresses T2, Dual specificity tyrosine-phosphorylation-regulated kinase 2. As to the kind of experiment: Binding affinity to DYRK2 (unknown origin) assessed as dissociation constant by SPR analysis.
In a further experiment the test system is MDA-MB-231. Kind of experiment: Antiproliferative activity against human MDA-MB-231 cells assessed as inhibition of cell proliferation by CCK-8 assay. The format is functional, cell-based. For orientation: Formazan colour is commonly taken as a measure of viable cells.
The target of experiment [6] is T1, Protein cereblon/Dual specificity tyrosine-phosphorylation-regulated kinase 2. Kind of experiment: PROTAC activity at CRBN/DYRK2 in human MDA-MB-231 cells assessed as decrease in c-Myc phosphorylation at Ser62 residue at 5 to 20 uM incubated for 12 hrs by Western blot analysis. The format is cell-based. The settings on record: dose 5-20 µM. The method in brief: (§2)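 MM231 cells exposed 12 h across 1.25 to 20 μM; phospho-p53 (Ser46) and phospho-c-Myc (Ser62) immunoblotted, GAPDH loading reference; mean ± SEM of three independent replicates, one-way ANOVA.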

The target is the same in experiment [7]. Kind of experiment: PROTAC activity at CRBN/DYRK2 in human HeLa cells assessed as decrease in DYRK2 level by measuring reduction in fluorescence intensity at 5 to 10 uM incubated for 12 hrs by immunofluorescence based confocal laser scanning microscopy. It counts as cell-based. Conditions: dose 5-10 µM. The method in brief:
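HeLa cells treated 5 and 10 μM for 12 h; DYRK2 immunostained, Cy3 fluorescence intensity read by confocal laser scanning microscopy and quantified.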

The target is the same in experiment [8]. Kind of experiment: PROTAC activity at CRBN/DYRK2 in human MDA-MB-231 cells assessed as decrease in DYRK2 level at 2.5 to 10 uM incubated for 12 hrs by flow cytometry analysis. The format is cell-based. Conditions: dose 5-10 µM, in the assay text read “5 to 10 uM” for “2.5 to 10 uM”. The method in brief: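 MM231 cells treated 12 h; DYRK2 immunostaining quantified by flow cytometry as FITC-A channel fluorescence intensity.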

For experiment [9] the target is unchanged. Kind of experiment: PROTAC activity at CRBN/DYRK2 in human MDA-MB-231 cells assessed as increase in ubiquitination of DYRK2 at 10 uM incubated for 12 hrs by coimmunoprecipitation analysis. It counts as cell-based. The method in brief:
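MM231 cells pretreated with 10 μM MG132 for 2 h, then compound for 12 h; DYRK2 and ubiquitin examined by co-immunoprecipitation.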

The target is the same in experiment [10]. As to the kind of experiment: PROTAC activity at CRBN/DYRK2 in human MDA-MB-231 cells assessed as decrease in p53 phosphorylation at Ser46 residue at 5 to 20 uM incubated for 12 hrs by Western blot analysis. Conditions: dose 5-20 µM. The format is cell-based. The gist of the method:
as §2

The target is the same in experiment [11]. As to the kind of experiment: PROTAC activity at CRBN/DYRK2 in human HeLa cells assessed as decrease in DYRK2 level at 5 uM by Western blot analysis. It counts as cell-based. The settings on record: time 3-24 hrs, TDE = time-dependent effect. The method in brief:
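HeLa cells held at 5 μM over a time course (3 to 24 h); DYRK2 immunoblot normalised to GAPDH, quantified from three independent replicates, one-way ANOVA.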

Experiment [12] shares this target. As to the kind of experiment: PROTAC activity at CRBN/DYRK2 in human MDA-MB-231 cells assessed as induction of DYRK2 degradation at 2.5 to 40 uM incubated for 24 hrs by Western blot analysis. It counts as cell-based. Conditions: dose 2.5-40 µM. The method in brief: (§3)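 MM231 cells given graded concentrations for 24 h; DYRK2 Western blot with GAPDH loading reference, three independent replicates (mean ± SEM); DC50 taken from concentration–degradation data.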

Experiment [13] shares this target. Kind of experiment: PROTAC activity at CRBN/DYRK2 in human MDA-MB-231 cells assessed as induction of DYRK2 degradation incubated for 24 hrs by Western blot analysis. The format is cell-based. The method in brief:
as §3

Experiment [14] shares this target. As to the kind of experiment: PROTAC activity at CRBN/DYRK2 in human MDA-MB-231 cells assessed as reduction of DYRK2 protein level at 5 uM incubated for 12 hrs in presence of 3,5-bis(2-bromobenzylidene)piperidin-4-one by Western blot analysis. It counts as cell-based.
Experiment [15] shares this target. As to the kind of experiment: PROTAC activity at CRBN/DYRK2 in human MDA-MB-231 cells assessed as reduction in DYRK2 degradation level at 10 uM preincubated with MG132 for 2 hrs followed by compound addition and further incubated for 12 hrs by Western blot analysis. It counts as cell-based. The gist of the method:
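MM231 cells pretreated 2 h with 10 μM MG132 (UPS inhibitor) before compound for 12 h; DYRK2 Western blot with GAPDH reference, three independent replicates, one-way ANOVA.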

For experiment [16] the target is unchanged. Kind of experiment: PROTAC activity at CRBN/DYRK2 in human HeLa cells assessed as induction of DYRK2 degradation incubated for 24 hrs by Western blot analysis. The format is cell-based. The gist of the method:
(§4)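 HeLa cells exposed to graded concentrations for 24 h; DYRK2 Western blot normalised to GAPDH, three independent replicates (mean ± SEM); DC50 derived from concentration series.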

For experiment [17] the target is unchanged. Kind of experiment: PROTAC activity at CRBN/DYRK2 in human HeLa cells assessed as induction of DYRK2 degradation at 2.5 to 40 uM incubated for 24 hrs by Western blot analysis. It counts as cell-based. The settings on record: dose 2.5-40 µM. The method in brief:
as §4

Active and inactive are the calls of the source. The rule behind the calls is not given here.

As to `COc1cc(/C=C/C(=O)CC(=O)/C=C/c2ccc(OC(=O)CCOCCOCCOCCNC(=O)COc3cccc4c3C(=O)N(C3CCC(=O)NC3=O)C4=O)c(OC)c2)ccc1O` (centres undefined), in experiment [1], the result was Active.

Consider `O=C(CN1C/C(=C\c2ccccc2Cl)C(=O)/C(=C/c2ccccc2Cl)C1)NCCOCCOCCOCCNc1cccc2c1C(=O)N(C1CCC(=O)NC1=O)C2=O` (centres undefined), for which the result in [2] was Active.

`O=C(CN1C/C(=C\c2ccccc2F)C(=O)/C(=C/c2ccccc2F)C1)NCCOCCOCCOCCNc1cccc2c1C(=O)N(C1CCC(=O)NC1=O)C2=O` (centres undefined): in [2], the result was Active.

As to `O=C(CN1C/C(=C\c2ccccc2Br)C(=O)/C(=C/c2ccccc2Br)C1)NCCOCCOCCNc1cccc2c1C(=O)N(C1CCC(=O)NC1=O)C2=O` (centres undefined), in experiment [2], the outcome was Active.

On to `O=C(CN1C/C(=C\c2ccccc2Cl)C(=O)/C(=C/c2ccccc2Cl)C1)NCCOCCOCCNc1cccc2c1C(=O)N(C1CCC(=O)NC1=O)C2=O` (centres undefined), for which, in [2], the outcome was Active.

As to `CN1C(=O)CCC(N2C(=O)c3cccc(NCCOCCOCCOCCNC(=O)CN4C/C(=C\c5ccccc5Br)C(=O)/C(=C/c5ccccc5Br)C4)c3C2=O)C1=O` (centres undefined), the outcome in experiment [3] was inactive.

For the compound `O=C1/C(=C/c2ccccc2Br)CNC/C1=C\c1ccccc1Br`, the values for the IC50 (in experiment [4]; with MDA-MB-231) were 0.024 µM and 4.2 µM, respectively. The Kd in experiment [5] was determined as 7.9 µM.

On to `O=C(CN1C/C(=C\c2ccccc2F)C(=O)/C(=C/c2ccccc2F)C1)NCCOCCOCCNc1cccc2c1C(=O)N(C1CCC(=O)NC1=O)C2=O` (centres undefined), for which the result in experiment [2] was Active.

On to `O=C(CN1C/C(=C\c2ccccc2Br)C(=O)/C(=C/c2ccccc2Br)C1)NCCOCCOCCOCCNc1cccc2c1C(=O)N(C1CCC(=O)NC1=O)C2=O` (centres undefined), for which the outcome in experiment [6], in experiment [7], in experiment [8], in experiment [9], in [10] and in [12] was Active. In addition, the result in experiment [2] and in [17] was Active. Moreover, in experiment [5], the dissociation constant (Kd) was 29.7 µM. For the same compound, in experiment [11], the Activity result was “Tde”. Further, the DC50 in [13] came out at 1.61 µM; in [16], 3.26 µM. In addition, the result in [14] and in experiment [15] was inactive. Besides, the IC50 in the experiment on MDA-MB-231 turned out to be 9.1 µM.

Consider `COc1cc(/C=C/C(=O)CC(=O)/C=C/c2ccc(O)c(OC)c2)ccc1O` [CURCUMIN], for which the IC50 in experiment [4] was 0.01 µM; with MDA-MB-231, more than 20 µM. The Kd in experiment [5] is 14.5 µM.

Take `COc1cc(/C=C/C(=O)CC(=O)/C=C/c2ccc(OC(=O)CCOCCOCCNC(=O)COc3cccc4c3C(=O)N(C3CCC(=O)NC3=O)C4=O)c(OC)c2)ccc1O` (centres undefined): the result in experiment [1] was Active.

The record behind these values is ChEMBL document CHEMBL5634200, “Discovery of the First Potent DYRK2 Proteolysis Targeting Chimera Degraders” (ACS Med Chem Lett, 2024).
